Results from ChEMBL document CHEMBL4665670 (ACS Med Chem Lett, 2019).
Active and inactive are the calls of the source. No cut-off for these calls is given here.

Tests used:
Rattus norvegicus = experiment: (§1) In vivo protein occupancy at BTK in Wistar Han rat spleen at 10 mg/kg, po measured after 5 hrs relative to control; assay type: functional
Summary of the method: (§2)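 BTK occupancy measured in spleen homogenates of female rats 5 h after a single 10 mg kg^-1 oral dose, relative to the respective vehicle control. Single-animal values, mean ± SD.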

[1] = Clearance in Sprague-Dawley rat at 1 mg/kg, iv measured up to 24 hrs by HPLC analysis; assay type: ADME, organism-based; conditions: in vivo
[2] = Intrinsic clearance in human liver microsomes; assay type: ADME, Microsome
[3] = Intrinsic clearance in rat liver microsomes; assay type: ADME, Microsome
[4] = biological target: T1, Tyrosine-protein kinase BTK (Homo sapiens, UniProt Q06187); experiment: Inhibition of BTK in human whole blood assessed as reduction in polyclonal anti-IgM antibody/human IL4-stimulated CD69 cell surface expression on B cells incubated for 16 hrs by FACS analysis; assay type: tissue-based
[5] = biological target: T1, Tyrosine-protein kinase BTK; experiment: Inhibition of full length human unphosphorylated BTK using FITC-Ahx-TSELKKVVALYDYMPMNAND-NH2 as substrate incubated for 60 mins in presence of ATP at Km concentration
[6] = as §1; assay type: functional; summary of the method: as §2
[7] = Terminal plasma concentration in ovalbumin-immunized C57Bl6 mouse at 30 mg/kg, po administered 2 h prior to OVA immunization and measured after 5 hrs; assay type: ADME, organism-based; conditions: read-out: Cp(T)
Summary of the method: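 Mice received a single oral dose 2 h before induction of the reverse passive Arthus reaction, which was intravenous ovalbumin followed by intradermal polyclonal IgG anti-OVA antibody. Terminal blood compound concentration was measured 5 h after dosing and reported in nM.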

Mus musculus [8] = experiment: […] activity in ovalbumin-immunized C57Bl6 mouse assessed as reduction in skin swelling at 30 mg/kg, po administered 2 h prior to OVA immunization and measured after 5 hrs by caliper method relative to control; assay type: functional; design: scale not given: the % may be the effect or the level left
Summary of the method: (§3)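 Mouse reverse passive Arthus reaction: acute FcγR-dependent hypersensitivity induced by intravenous ovalbumin antigen followed by intradermal polyclonal IgG anti-OVA antibody. Single oral dose given 2 h before induction; skin swelling measured 5 h after dosing, compared with vehicle control (SD shown).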

[9] = Oral bioavailability in Sprague-Dawley rat at 3 mg/kg measured up to 24 hrs by HPLC analysis; assay type: ADME, organism-based; conditions: in vivo
[10] = Clearance in Sprague-Dawley rat at 3 mg/kg, po measured up to 24 hrs by HPLC analysis; assay type: ADME, organism-based; conditions: in vivo
[11] = Terminal plasma concentration in ovalbumin-immunized C57Bl6 mouse at 60 mg/kg, po administered 2 h prior to OVA immunization and measured after 5 hrs; assay type: ADME, organism-based; conditions: read-out: Cp(T)
Summary of the method: (§4)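 Terminal blood drug concentrations taken in the mouse reverse passive Arthus study (i.v. OVA plus intradermal IgG anti-OVA), after a single oral dose of 6, 20 or 60 mg/kg given 2 h before induction, sampled 5 h after dosing.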

[12] = Terminal plasma concentration in ovalbumin-immunized C57Bl6 mouse at 20 mg/kg, po administered 2 h prior to OVA immunization and measured after 5 hrs; assay type: ADME, organism-based; conditions: read-out: Cp(T); summary of the method: as §4
[13] = Terminal plasma concentration in ovalbumin-immunized C57Bl6 mouse at 6 mg/kg, po administered 2 h prior to OVA immunization and measured after 5 hrs; assay type: ADME, organism-based; conditions: read-out: Cp(T); summary of the method: as §4
Mus musculus [14] = experiment: […] activity in ovalbumin-immunized C57Bl6 mouse assessed as reduction in skin swelling at 60 mg/kg, po administered 2 h prior to OVA immunization and measured after 5 hrs by caliper method relative to control; assay type: functional; design: scale not given: the % may be the effect or the level left; summary of the method: as §3
Mus musculus [15] = experiment: […] activity in ovalbumin-immunized po dosed C57Bl6 mouse assessed as reduction in skin swelling administered 2 h prior to OVA immunization and measured after 5 hrs by caliper method; assay type: functional, organism-based; conditions: dose mg/kg 6-60, time 2.0 hrs; summary of the method: as §3
[16] = biological target: T2, Epidermal growth factor receptor (Homo sapiens, UniProt P00533); experiment: Inhibition of EGF-induced EGFR phosphorylation in human A431 cells preincubated for 24 hrs followed by EGF stimulation and measured after 10 mins by HTRF based immunoassay; assay type: cell-based
[17] = biological target: T1, Tyrosine-protein kinase BTK; experiment: Inhibition of BTK in vitamin D3 differentiated human THP1 cells assessed as inhibition of FCgammaR-induced IL8 production measured after 24 hrs by immunoblot analysis
[18] = biological target: T3, Tyrosine-protein kinase JAK3 (Homo sapiens) (UniProt P52333); experiment: Inhibition of JAK3 (unknown origin)
T3 sequence (whole entry): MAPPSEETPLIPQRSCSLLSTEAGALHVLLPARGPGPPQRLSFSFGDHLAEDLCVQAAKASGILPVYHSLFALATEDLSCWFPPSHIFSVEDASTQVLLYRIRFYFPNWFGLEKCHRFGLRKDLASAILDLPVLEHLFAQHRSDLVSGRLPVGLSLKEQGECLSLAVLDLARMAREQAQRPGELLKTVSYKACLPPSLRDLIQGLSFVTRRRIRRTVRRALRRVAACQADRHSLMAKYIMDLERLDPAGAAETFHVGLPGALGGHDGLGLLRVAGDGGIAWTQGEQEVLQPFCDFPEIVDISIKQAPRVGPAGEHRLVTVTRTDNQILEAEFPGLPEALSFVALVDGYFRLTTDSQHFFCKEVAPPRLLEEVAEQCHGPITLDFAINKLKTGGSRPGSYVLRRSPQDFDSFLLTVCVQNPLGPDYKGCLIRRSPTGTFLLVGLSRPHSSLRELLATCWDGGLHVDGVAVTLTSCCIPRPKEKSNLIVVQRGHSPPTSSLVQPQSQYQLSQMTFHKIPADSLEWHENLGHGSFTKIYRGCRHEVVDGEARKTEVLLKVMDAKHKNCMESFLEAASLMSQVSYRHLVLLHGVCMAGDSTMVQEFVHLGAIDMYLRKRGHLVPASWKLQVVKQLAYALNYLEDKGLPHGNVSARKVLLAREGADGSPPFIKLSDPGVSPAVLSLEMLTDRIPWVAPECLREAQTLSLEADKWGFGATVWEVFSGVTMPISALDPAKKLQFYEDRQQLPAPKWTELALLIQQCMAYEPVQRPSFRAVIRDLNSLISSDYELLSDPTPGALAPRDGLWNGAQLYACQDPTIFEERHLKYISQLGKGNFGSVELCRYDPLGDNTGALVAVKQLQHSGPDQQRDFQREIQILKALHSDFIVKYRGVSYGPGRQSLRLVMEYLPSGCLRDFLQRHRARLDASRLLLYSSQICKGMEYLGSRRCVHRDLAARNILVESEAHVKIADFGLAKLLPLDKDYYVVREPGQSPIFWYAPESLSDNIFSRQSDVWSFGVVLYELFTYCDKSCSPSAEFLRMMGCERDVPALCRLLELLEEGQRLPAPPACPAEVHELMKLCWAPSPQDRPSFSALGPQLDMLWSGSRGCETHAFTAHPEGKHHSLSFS

[19] = biological target: Receptor tyrosine-protein kinase erbB-4 (Homo sapiens, UniProt Q15303); experiment: Inhibition of ERBB4 (unknown origin)
[20] = biological target: Receptor tyrosine-protein kinase erbB-2 (Homo sapiens) (UniProt P04626); experiment: Inhibition of ERBB2 (unknown origin)
[21] = biological target: T2, Epidermal growth factor receptor; experiment: Inhibition of EGFR (unknown origin)
[22] = biological target: T1, Tyrosine-protein kinase BTK; experiment: Irreversible inhibition of human BTK kinase domain by LC/MS analysis
[23] = Intrinsic clearance in mouse liver microsomes; assay type: ADME, Microsome

T1 sequence (Q06187 whole entry): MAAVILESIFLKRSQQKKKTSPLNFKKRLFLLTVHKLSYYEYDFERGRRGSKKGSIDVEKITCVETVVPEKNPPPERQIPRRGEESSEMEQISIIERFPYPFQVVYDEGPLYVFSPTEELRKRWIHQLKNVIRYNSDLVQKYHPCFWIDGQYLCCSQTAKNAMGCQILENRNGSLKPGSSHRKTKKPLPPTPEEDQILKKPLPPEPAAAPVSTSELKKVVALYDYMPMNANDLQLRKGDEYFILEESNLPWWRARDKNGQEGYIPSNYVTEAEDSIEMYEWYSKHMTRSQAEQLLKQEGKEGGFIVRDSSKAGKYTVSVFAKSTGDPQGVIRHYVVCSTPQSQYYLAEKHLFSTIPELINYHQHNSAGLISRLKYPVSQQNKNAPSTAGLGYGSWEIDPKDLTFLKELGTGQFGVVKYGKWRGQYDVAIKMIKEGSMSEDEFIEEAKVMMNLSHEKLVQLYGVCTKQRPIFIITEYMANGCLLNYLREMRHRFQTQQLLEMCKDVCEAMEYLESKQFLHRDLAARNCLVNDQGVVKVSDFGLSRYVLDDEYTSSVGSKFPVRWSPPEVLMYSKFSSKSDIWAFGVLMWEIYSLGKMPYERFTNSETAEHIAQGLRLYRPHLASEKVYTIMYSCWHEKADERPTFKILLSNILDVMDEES
T2 sequence (P00533 whole entry): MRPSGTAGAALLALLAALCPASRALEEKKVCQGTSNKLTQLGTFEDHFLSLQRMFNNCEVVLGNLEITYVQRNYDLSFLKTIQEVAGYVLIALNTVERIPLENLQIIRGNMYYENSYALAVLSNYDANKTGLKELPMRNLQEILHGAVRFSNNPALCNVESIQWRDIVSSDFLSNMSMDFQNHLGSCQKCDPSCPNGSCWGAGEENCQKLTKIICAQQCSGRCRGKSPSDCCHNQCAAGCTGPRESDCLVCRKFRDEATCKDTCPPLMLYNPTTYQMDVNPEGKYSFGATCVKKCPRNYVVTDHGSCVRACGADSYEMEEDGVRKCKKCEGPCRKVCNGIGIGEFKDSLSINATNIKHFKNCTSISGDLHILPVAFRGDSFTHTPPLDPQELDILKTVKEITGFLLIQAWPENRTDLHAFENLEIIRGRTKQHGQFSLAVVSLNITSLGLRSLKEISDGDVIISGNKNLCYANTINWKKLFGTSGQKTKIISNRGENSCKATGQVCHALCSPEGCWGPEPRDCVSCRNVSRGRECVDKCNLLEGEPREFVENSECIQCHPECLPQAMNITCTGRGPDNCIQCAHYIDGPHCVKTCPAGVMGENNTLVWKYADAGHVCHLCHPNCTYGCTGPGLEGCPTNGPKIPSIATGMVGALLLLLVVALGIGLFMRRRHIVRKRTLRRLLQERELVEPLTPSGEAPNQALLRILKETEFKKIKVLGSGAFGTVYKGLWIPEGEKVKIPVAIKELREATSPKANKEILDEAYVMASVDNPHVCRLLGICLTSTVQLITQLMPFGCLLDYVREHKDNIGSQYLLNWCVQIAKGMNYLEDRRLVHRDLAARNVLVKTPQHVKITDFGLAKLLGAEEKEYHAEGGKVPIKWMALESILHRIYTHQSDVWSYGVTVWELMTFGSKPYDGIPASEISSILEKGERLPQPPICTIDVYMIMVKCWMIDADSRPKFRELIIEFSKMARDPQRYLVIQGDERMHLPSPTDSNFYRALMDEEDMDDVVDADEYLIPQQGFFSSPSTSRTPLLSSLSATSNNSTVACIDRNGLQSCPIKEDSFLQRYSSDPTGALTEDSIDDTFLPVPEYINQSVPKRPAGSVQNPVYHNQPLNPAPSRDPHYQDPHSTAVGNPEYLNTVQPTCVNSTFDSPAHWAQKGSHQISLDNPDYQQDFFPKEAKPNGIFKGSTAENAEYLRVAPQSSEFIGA
Receptor tyrosine-protein kinase erbB-4, sequence (Q15303 whole entry): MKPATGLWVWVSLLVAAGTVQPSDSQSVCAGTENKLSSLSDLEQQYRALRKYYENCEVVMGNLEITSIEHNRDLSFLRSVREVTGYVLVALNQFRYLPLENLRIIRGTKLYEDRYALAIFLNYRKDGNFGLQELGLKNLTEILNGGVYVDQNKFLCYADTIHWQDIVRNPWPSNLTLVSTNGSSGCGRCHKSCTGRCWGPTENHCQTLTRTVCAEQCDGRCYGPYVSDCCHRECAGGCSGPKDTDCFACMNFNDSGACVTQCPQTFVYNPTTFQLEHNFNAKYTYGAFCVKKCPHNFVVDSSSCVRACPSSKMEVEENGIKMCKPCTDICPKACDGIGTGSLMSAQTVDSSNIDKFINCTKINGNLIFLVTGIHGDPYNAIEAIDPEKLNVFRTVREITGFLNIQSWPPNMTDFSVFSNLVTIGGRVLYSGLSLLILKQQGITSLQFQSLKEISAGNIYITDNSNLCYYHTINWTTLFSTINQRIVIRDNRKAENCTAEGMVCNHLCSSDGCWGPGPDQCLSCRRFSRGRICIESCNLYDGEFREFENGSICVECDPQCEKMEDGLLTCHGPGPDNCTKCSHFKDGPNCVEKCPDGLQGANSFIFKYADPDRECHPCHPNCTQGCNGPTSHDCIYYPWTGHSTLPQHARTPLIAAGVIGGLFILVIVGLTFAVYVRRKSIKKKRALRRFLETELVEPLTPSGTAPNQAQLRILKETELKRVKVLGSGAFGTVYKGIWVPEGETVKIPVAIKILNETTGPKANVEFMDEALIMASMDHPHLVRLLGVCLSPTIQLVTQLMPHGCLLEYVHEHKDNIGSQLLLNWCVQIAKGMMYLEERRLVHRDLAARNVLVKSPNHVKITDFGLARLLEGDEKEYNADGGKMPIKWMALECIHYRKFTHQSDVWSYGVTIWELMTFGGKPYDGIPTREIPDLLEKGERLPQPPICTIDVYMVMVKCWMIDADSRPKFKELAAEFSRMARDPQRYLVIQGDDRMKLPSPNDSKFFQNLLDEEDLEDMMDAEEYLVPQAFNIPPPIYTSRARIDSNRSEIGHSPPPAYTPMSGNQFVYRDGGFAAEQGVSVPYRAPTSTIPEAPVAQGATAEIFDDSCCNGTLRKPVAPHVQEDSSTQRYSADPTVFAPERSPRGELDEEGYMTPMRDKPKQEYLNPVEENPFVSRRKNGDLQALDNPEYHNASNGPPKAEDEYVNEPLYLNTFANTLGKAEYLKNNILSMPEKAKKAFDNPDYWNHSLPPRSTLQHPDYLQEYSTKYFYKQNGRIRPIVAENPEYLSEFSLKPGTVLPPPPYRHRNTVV
Receptor tyrosine-protein kinase erbB-2 (Homo sapiens), sequence (P04626 whole entry): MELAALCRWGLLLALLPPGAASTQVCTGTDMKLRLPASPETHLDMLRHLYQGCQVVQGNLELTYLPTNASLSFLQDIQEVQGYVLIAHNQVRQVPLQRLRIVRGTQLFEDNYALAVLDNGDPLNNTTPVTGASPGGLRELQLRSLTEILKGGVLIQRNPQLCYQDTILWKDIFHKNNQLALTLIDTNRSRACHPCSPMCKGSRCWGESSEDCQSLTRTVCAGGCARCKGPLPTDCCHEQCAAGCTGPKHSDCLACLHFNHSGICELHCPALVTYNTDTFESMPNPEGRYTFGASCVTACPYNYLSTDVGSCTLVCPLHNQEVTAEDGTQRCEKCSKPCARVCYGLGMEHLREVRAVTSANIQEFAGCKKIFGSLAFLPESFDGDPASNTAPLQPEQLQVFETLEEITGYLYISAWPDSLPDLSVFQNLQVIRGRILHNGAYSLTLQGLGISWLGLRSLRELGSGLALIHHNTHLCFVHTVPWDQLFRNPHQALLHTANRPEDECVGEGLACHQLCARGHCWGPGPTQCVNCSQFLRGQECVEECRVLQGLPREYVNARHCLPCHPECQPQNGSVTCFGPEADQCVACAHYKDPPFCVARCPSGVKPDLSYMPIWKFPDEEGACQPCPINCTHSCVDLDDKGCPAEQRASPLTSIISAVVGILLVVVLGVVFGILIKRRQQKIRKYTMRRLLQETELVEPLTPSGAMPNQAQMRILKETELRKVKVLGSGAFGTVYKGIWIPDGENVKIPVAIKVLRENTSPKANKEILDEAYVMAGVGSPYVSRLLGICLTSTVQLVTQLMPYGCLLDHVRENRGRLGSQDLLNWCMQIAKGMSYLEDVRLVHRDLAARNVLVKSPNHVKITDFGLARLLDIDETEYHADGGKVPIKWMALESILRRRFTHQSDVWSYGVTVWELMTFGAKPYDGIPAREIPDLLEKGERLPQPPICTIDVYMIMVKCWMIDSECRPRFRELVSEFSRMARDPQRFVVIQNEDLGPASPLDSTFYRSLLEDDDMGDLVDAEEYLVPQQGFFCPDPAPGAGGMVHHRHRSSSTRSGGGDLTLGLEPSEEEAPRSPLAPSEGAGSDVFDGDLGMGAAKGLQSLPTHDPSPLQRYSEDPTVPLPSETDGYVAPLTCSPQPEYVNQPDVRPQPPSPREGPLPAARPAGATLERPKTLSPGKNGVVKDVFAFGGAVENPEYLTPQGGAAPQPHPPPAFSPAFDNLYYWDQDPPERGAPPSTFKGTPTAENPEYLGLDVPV

Row | SMILES | clearance [1] | Intrinsic clearance (CLint) [2] | Intrinsic clearance (CLint) [3] | IC50 [4] | IC50 [5] | Activity [6] | further results
1 | C=CC(=O)N1CCC[C@@H](n2nc(-c3ccc(Oc4ccccc4)cc3)c3c(N)ncnc32)C1 [IBRUTINIB] |  |  |  |  |  | 93% | concentration at 2 h [7]: 187 nM; Activity (Mus musculus [8]): 84%
2 | C=CC(=O)N(C)Cc1c[nH]c2ncnc(-c3cccc(NC(=O)c4ccc(C5CC5)cc4)c3C)c12 |  | 252 µL/min/mg | 578 µL/min/mg | 7470 nM | 190 nM |  | 
3 | C=CC(=O)N1CC=C(c2c[nH]c3ncnc(-c4cc(F)cc(NC(=O)c5ccc(C6CC6)cc5)c4C)c23)CC1 | > 300 mL/min/kg | 660 µL/min/mg | 408 µL/min/mg |  |  | 96% | 
4 | C=CC(=O)N(C)Cc1c[nH]c2ncnc(-c3cccc(NC(=O)c4ccc(C(C)(C)C)cc4)c3C)c12 |  | > 700 µL/min/mg | 693 µL/min/mg | 934 nM |  |  | Activity (Rattus norvegicus): inactive; bioavailability [9]: 2%; CL/F [10]: > 300 mL/min/kg; concentration at 2 h [11]: 118 nM; concentration at 2 h [12]: 14 nM; concentration at 2 h [13]: 4 nM; Activity (Mus musculus [14]): 65%; Activity (Mus musculus [15]): Dose-dependent effect; IC50 [16]: > 8000 nM; IC50 [17]: 80 nM; inhibition [18]: inactive; IC50 [19]: > 10000 nM; inhibition [20]: inactive; IC50 [21]: > 10000 nM; inhibition [22]: Active; CLH [23]: 554 µL/min/mg
5 | C=CC(=O)N(C)Cc1c[nH]c2ncnc(-c3cc(F)cc(NC(=O)c4ccc(C5CC5)cc4)c3C)c12 |  | 308 µL/min/mg | > 700 µL/min/mg | 1260 nM | 26 nM |  | 
6 | C=CC(=O)N1CCCC(c2c[nH]c3ncnc(-c4cc(F)cc(NC(=O)c5ccc(C6CC6)cc5)c4C)c23)C1 (stereo not given) |  | 603 µL/min/mg | > 700 µL/min/mg | 8000 nM | 390 nM |  | 
7 | CCC(=O)N(C)Cc1c[nH]c2ncnc(-c3cccc(NC(=O)c4ccc(C(C)(C)C)cc4)c3C)c12 |  |  |  |  | 3900 nM |  | 

Second part, led by results:

Row | clearance [1] | Intrinsic clearance (CLint) [2] | Intrinsic clearance (CLint) [3] | IC50 [4] | IC50 [5] | SMILES | Activity [6] | further results
8 | 176 mL/min/kg | > 700 µL/min/mg | 628 µL/min/mg | 26 nM | 0.6 nM | Cc1c(NC(=O)c2ccc(C3CC3)cc2)cc(F)cc1-c1ncnc2[nH]cc(C3=CCN(C(=O)/C=C/CN4CCCC4)CC3)c12 |  | Activity (Rattus norvegicus): inactive
9 |  | 126 µL/min/mg | 578 µL/min/mg | 19 nM | 1 nM | C=CC(=O)N1CCC(c2c[nH]c3ncnc(-c4cc(F)cc(NC(=O)c5ccc(C6CC6)cc5)c4C)c23)CC1 |  | 
10 | > 300 mL/min/kg | 459 µL/min/mg | 127 µL/min/mg | 66 nM | 6 nM | C/C=C/C(=O)N1CC=C(c2c[nH]c3ncnc(-c4cc(F)cc(NC(=O)c5ccc(C6CC6)cc5)c4C)c23)CC1 | 70% | 
11 | 183 mL/min/kg | 3 µL/min/mg | 41 µL/min/mg | 303 nM | 1.4 nM | C=CC(=O)N1CC(O)(c2c[nH]c3ncnc(-c4cc(F)cc(NC(=O)c5ccc(C6CC6)cc5)c4C)c23)C1 |  | 
12 | 300 mL/min/kg | 39 µL/min/mg | 98 µL/min/mg | 16 nM | 1.2 nM | C=CC(=O)N(C)C(=O)Cc1c[nH]c2ncnc(-c3cc(F)cc(NC(=O)c4ccc(C5CC5)cc4)c3C)c12 | 44% | 
13 |  | 111 µL/min/mg | 171 µL/min/mg | 225 nM | 5 nM | C=CC(=O)N1CCC(c2c[nH]c3ncnc(-c4cc(F)cc(NC(=O)c5ccc(C6CC6)cc5)c4C)c23)C1 (stereo not given) |  | 
